What is called inhibition is the relative decrease from the control value, in per cent. By EC50 is commonly meant the concentration giving half of the maximal effect.

The values that follow come from ChEMBL document CHEMBL4145611, “Discovery of Marinoquinolines as Potent and Fast-Acting Plasmodium falciparum Inhibitors with in Vivo Activity” (J Med Chem, 2018).

Data set [1] has as its system Plasmodium berghei. Briefly: Antiplasmodial activity against Plasmodium berghei NK65 infected in Swiss mouse assessed as reduction in parasitemia at 50 mg/kg, ip administered for 3 consecutive days post infection measured on day 7 post infection relative to control. Format: functional. Details: scale not given: the % may be the effect or the level left. An outline of the steps: (§1)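 P. berghei NK65 suppressive test: adult Swiss outbred mice (20±2 g) inoculated ip with 1×10^5 infected red cells, randomized to groups, dosed daily for three days by oral gavage or ip injection with test compound at 50 mg/kg in 3% (v/v) DMSO; CQ 20 mg/kg and vehicle groups in parallel. Giemsa-stained tail-blood smears on days 5, 7, 9; inhibition = [(C−T)/C]×100 versus untreated control.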

For data set [2], the system named is Plasmodium falciparum. Put plainly: Antiplasmodial activity against early ring stage of Plasmodium falciparum assessed as increase in free heme levels after 32 hrs by UV-Vis spectrophotometry. It counts as functional, organism-based.
Data set [3] relates to Mus musculus. Put plainly: Toxicity in Swiss mouse assessed as effect on body weight at 1000 mg/kg, po measured after 30 days. Format: organism-based. The settings on record: in vivo, 720 h. In outline:
(§2)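 Single 1000 mg/kg dose given to mice by gavage or ip injection, 3 mice per group. Survival and body weight followed against untreated controls over 30 days of observation.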

The test system of data set [4] is Mus musculus. Put plainly: Toxicity in Swiss mouse assessed as effect on body weight at 1000 mg/kg, ip measured after 30 days. Format: organism-based. Particulars: in vivo, 720 h. In outline: as §2
Data set [5] deals with Plasmodium berghei. Put plainly: Antiplasmodial activity against Plasmodium berghei NK65 infected in Swiss mouse assessed as reduction in parasitemia at 50 mg/kg, ip administered for 3 consecutive days post infection measured on day 9 post infection relative to control. Format: functional. Details: scale not given: the % may be the effect or the level left. In outline:
as §1

The test system of data set [6] is Plasmodium falciparum. Briefly: Antiplasmodial activity against chloroquine-sensitive trophozoite form of Plasmodium falciparum 3D7 infected in RBC after 72 hrs by SYBR green assay. Format: functional, organism-based. Particulars: 3D7, Erythrocyte. In outline:
(§3)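 Sorbitol-synchronized 3D7 cultures of each stage (or asynchronous) diluted to 0.5% parasitemia, 2% hematocrit, exposed to graded compound concentrations (0.05% DMSO) for 72 h in triplicate. Read-out: lysis buffer (20 mM Tris pH 7.5, 5 mM EDTA, 0.008% saponin, 0.08% Triton X-100) with SYBR green I 1:20000, fluorescence 485/535 nm, uninfected erythrocytes as background; IC50 by curve fitting versus drug-free growth.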

The subject of data set [7] is Plasmodium falciparum. Put plainly: Plasmodicidal activity against Plasmodium falciparum 3D7A infected in erythrocytes assessed as parasite survival at 10 times IC50 pre-incubated for 24 hrs followed by compound washout and measured after 24 hrs by […] incorporation assay (reference value: 100%). Format: functional.
Data set [8] deals with Plasmodium berghei. Briefly: Antiplasmodial activity against liver stage of luciferase-expressing transgenic Plasmodium berghei sporozoites infected in human HepG2 cells administered 18 hrs before infection and measured after 48 hrs by luciferase reporter gene assay. Format: functional, organism-based. An outline of the steps: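 HepG2 cells (3×10^3) plated overnight; compound (10^-4 to 10^-9 M) added 18 h before infection with 1×10^5 freshly isolated luciferase-expressing P. berghei sporozoites from Anopheles stephensi salivary glands; culture 48 h, luciferase activity taken as parasite viability; atovaquone positive control.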
For orientation: A reporter such as luciferase makes a cellular process visible.

The subject of data set [9] is Plasmodium berghei. Briefly: Antiplasmodial activity against Plasmodium berghei NK65 infected in Swiss mouse assessed as reduction in parasitemia at 50 mg/kg, po administered via gavage for 3 consecutive days post infection measured on day 9 post infection relative to control. It counts as functional. Set-up: scale not given: the % may be the effect or the level left. In outline:
as §1

Data set [10] relates to Plasmodium falciparum. Put plainly: Antiplasmodial activity against chloroquine-sensitive schizont form of Plasmodium falciparum 3D7 infected in RBC after 72 hrs by SYBR green assay. It counts as functional, organism-based. The settings on record: 3D7, Erythrocyte. In outline:
as §3

Data set [11] relates to Plasmodium falciparum. Briefly: Antiplasmodial activity against Plasmodium falciparum assessed as fractional inhibitory concentration index at IC50 concentration in presence of artesunate by isobologram plot analysis.
Data set [12] deals with Plasmodium berghei. Briefly: Antiplasmodial activity against Plasmodium berghei NK65 infected in Swiss mouse assessed as reduction in parasitemia at 50 mg/kg, ip administered for 3 consecutive days post infection measured on day 5 post infection relative to control. Set-up: scale not given: the % may be the effect or the level left. It counts as functional. An outline of the steps:
as §1

Data set [13] has as its system Plasmodium falciparum. Briefly: Antiplasmodial activity against of female Plasmodium falciparum NF54 gametocytes assessed as inhibition of xanthurenic acid-stimulated gamete formation at 1 uM preincubated for 24 to 48 hrs followed by xanthurenic acid stimulation and measured after 20 mins by automated time-lapse microscopy relative to control. Format: functional. In outline:
(§4)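 Mature NF54 gametocytes exposed to 1 µM compound (DMSO ≤0.25%) for 24 or 48 h, then activated by cooling 37→26 °C with 2.5 µM xanthurenic acid. Male: exflagellation by automated time-lapse microscopy at 20 min, three readings per well. Female: after 24 h at 26 °C, Cy3 anti-Pfs25 staining, four fields counted. Inhibition versus DMSO and 20 µM Gentian Violet controls; four independent repeats.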

Data set [14] deals with Mus musculus. Briefly: Toxicity in Swiss mouse assessed as survival at 1000 mg/kg, po measured up to 30 days. It counts as organism-based. The settings on record: in vivo, 720 h. In outline:
as §2

For data set [15], the system named is Plasmodium berghei. Briefly: Antiplasmodial activity against Plasmodium berghei NK65 infected in Swiss mouse assessed as reduction in parasitemia at 50 mg/kg, po administered via gavage for 3 consecutive days post infection measured on day 5 post infection relative to control. It counts as functional. Details: scale not given: the % may be the effect or the level left. An outline of the steps: as §1

Data set [16] deals with Plasmodium berghei. Briefly: Antiplasmodial activity against Plasmodium berghei NK65 infected in Swiss mouse assessed as reduction in parasitemia at 50 mg/kg, po administered via gavage for 3 consecutive days post infection measured on day 7 post infection relative to control. It counts as functional. Details: scale not given: the % may be the effect or the level left. An outline of the steps: as §1

In data set [17] the test system is Plasmodium falciparum. Put plainly: Plasmodicidal activity against Plasmodium falciparum 3D7A infected in erythrocytes assessed as parasite survival at 10 times IC50 pre-incubated for 48 hrs followed by compound washout and measured after 24 hrs by […] incorporation assay (reference value: 100%). It counts as functional.
The subject of data set [18] is Plasmodium berghei. Briefly: Antiplasmodial activity against Plasmodium berghei NK65 infected in Swiss mouse assessed as assessed as mouse survival at 50 mg/kg, ip administered via gavage for 3 consecutive days post infection measured on day 9 post infection (reference value: 19 +/- 5 days). It counts as functional.
Data set [19] concerns Plasmodium berghei. Briefly: Antiplasmodial activity against Plasmodium berghei NK65 infected in Swiss mouse assessed as mouse survival at 50 mg/kg, po administered for 3 consecutive days post infection measured on day 9 post infection (reference value: 19 +/- 5 days). Format: functional.
For data set [20], the system named is Plasmodium falciparum. Put plainly: Antiplasmodial activity against chloroquine/pyrimethamine/sulfadoxine-resistant blood parasite forms of Plasmodium falciparum K1 infected in RBC by SYBR green assay. It counts as functional, organism-based. Particulars: K1, Erythrocyte. In outline: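 Sorbitol-synchronised K1 culture, mostly rings, at 0.5% parasitemia and 2% hematocrit exposed to serial compound dilutions (0.05% DMSO) in triplicate. Cells lysed with Tris/EDTA/saponin/Triton buffer containing SYBR green I; fluorescence read at 485/535 nm, uninfected erythrocytes as background. IC50 from curve fit versus drug-free growth.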

The subject of data set [21] is Plasmodium falciparum. Put plainly: Antiplasmodial activity against early ring stage of Plasmodium falciparum assessed as decrease in hemozoin accumulation after 32 hrs by UV-Vis spectrophotometry. Format: functional, organism-based.
For data set [22], the system named is Plasmodium falciparum. Briefly: Antiplasmodial activity against chloroquine-sensitive blood parasite forms of Plasmodium falciparum 3D7 infected in RBC by SYBR green assay. It counts as functional, organism-based. Particulars: 3D7, Erythrocyte. In outline: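 3D7 blood-stage cultures, sorbitol-synchronized twice beforehand, used at 5-10% parasitemia with >80% rings, diluted to 0.5% parasitemia and 2% hematocrit with graded compound (0.05% DMSO), triplicate; artesunate and chloroquine controls. SYBR green I lysis-buffer fluorescence at 485/535 nm; IC50 from curve fit relative to drug-free medium.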

Data set [23] relates to Plasmodium falciparum. Briefly: Antiplasmodial activity against early ring stage form of Plasmodium falciparum assessed as induction of alterations in parasite morphology at 10 times IC50 concentration after 8 to 16 hrs by microscopic analysis. It counts as functional, organism-based.
In data set [24] the test system is Mus musculus. Put plainly: Toxicity in Swiss mouse assessed as survival at 1000 mg/kg, ip measured up to 30 days. It counts as organism-based. The settings on record: in vivo, 720 h. In outline: as §2
For data set [25], the system named is Plasmodium falciparum. Put plainly: Antiplasmodial activity against of male Plasmodium falciparum NF54 gametocytes assessed as inhibition of xanthurenic acid-stimulated gamete formation at 1 uM preincubated for 24 to 48 hrs followed by xanthurenic acid stimulation and measured after 20 mins by automated time-lapse microscopy relative to control. It counts as functional. In outline:
as §4

The test system of data set [26] is Plasmodium falciparum. Put plainly: Antiplasmodial activity against chloroquine-sensitive asynchronous form of Plasmodium falciparum 3D7 infected in RBC after 72 hrs by SYBR green assay. Format: functional, organism-based. The settings on record: 3D7, Erythrocyte. In outline:
as §3

In data set [27] the test system is Plasmodium falciparum. Briefly: Antiplasmodial activity against chloroquine-sensitive ring form of Plasmodium falciparum 3D7 infected in RBC after 72 hrs by SYBR green assay. Particulars: 3D7, Erythrocyte. Format: functional, organism-based. An outline of the steps: as §3
A short description of data set [28]: Therapeutic index, ratio of EC50 for human HepG2 cells to IC50 for chloroquine-sensitive blood parasite forms of Plasmodium falciparum 3D7. Format: toxicity. Particulars: read-out: TI.
Data set [29] can be described thus: Metabolic stability in rat liver microsomes assessed as compound remaining at 4 uM after 30 mins in presence of NADPH by HPLC analysis. The settings on record: read-out: Stability. Format: ADME, microsome. In outline:
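Rat pooled liver microsomes (final 2 mg/mL protein) in 0.1 M phosphate buffer pH 7.4 with 30 mM MgCl2 and 10 mM NADPH; compounds at 4 µM final; verapamil 0.1 mM positive control. Reactions quenched with ice-cold acetonitrile at set times; parent remaining measured by LC-MS/MS; first-order depletion rate used to derive half-life.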
(Liver microsomes are a subcellular fraction often used to study metabolism.)

Data set [30] concerns HepG2. Briefly: Cytotoxicity against human HepG2 cells assessed as reduction in cell viability after 24 hrs by MTT assay. Format: cell-based. Particulars: HepG2, 24 h. An outline of the steps: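 HepG2 cells in RPMI-1640 with 10% heat-inactivated serum, seeded 5×10^3 per well, allowed to adhere 18 h at 37 °C, then exposed to compound (400–6.2 µM) for 24 h at 37 °C, 5% CO2. MTT (5 mg/mL) for 3 h, formazan dissolved in DMSO, absorbance 570 nm with 630 nm background; viability as percent of untreated control.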
Background: Formazan colour is commonly taken as a measure of viable cells.

Active and inactive are the calls of the source. The calls are words filed in the database; no cut-off is given here.

On to `COc1ccc2c(c1)nc(-c1ccc(NC(=O)OC(C)(C)C)cc1)c1[nH]ccc12`, for which the Activity in data set [1] was 34%; in [2], “Dose-dependent effect”; in [3], “Non-Toxic”; in data set [4], “Non-Toxic”; in data set [5], 58%; in data set [9] it was 55%. Besides, the Activity in data set [12] is 61%; in data set [14] it was “Non-Toxic”; in data set [15], 62%; in data set [16], 54%; in data set [21], “Dose-dependent effect”; in data set [24], “Non-Toxic”. In addition, the IC50 is 50 nM in data set [6]; 76 nM in [8]; 28 nM in [10]; 41 nM in data set [20]; 39 nM in data set [22] (read-out: IC50); 39.8 nM in [22] (read-out: pIC50 (converted)). For the same compound, the IC50 in data set [26] was found to be 33 nM; in data set [27] it was 39 nM. Also, the Survival in data set [7] stood at 14%; in data set [17], 6%; in [18], 24 days; in data set [19], 25 days. Further, in [11], the FIC worked out at 1. Further, the inhibition at 1 µM amounted to 2% in data set [13] and 7% in [25]. In addition, the result in data set [23] was Active.

For the compound `COc1ccc2c(c1)nc(-c1ccc(Cl)cc1)c1[nH]ccc12`, the Activity result in data set [4] is on record as “Non-Toxic”; in data set [9] it was 0%; in [15] it was 0%; in [16], 0%; in [24], “Non-Toxic”. Besides, the IC50 in [6] came out at 380 nM; in data set [10], 500 nM; in data set [22] (read-out: IC50), 600 nM; in data set [26] it was 460 nM; in data set [27], 600 nM. Moreover, the selectivity ratio in data set [28] is > 417. Moreover, in data set [19], the Survival amounted to 22 days. The remaining at 0.5 h, 4 µM in data set [29] stood at 15%. The outcome in data set [23] was Active. Also, the 50% effective concentration (EC50) in data set [30] was > 250000 nM.
